These results are taken from publication PMC2736347 (The Journal of organic chemistry, 2009).

Data set [1] has as its target T1, SIRT1 (Homo sapiens, UniProt Q96EB6).
T1 sequence (Q96EB6 1-747): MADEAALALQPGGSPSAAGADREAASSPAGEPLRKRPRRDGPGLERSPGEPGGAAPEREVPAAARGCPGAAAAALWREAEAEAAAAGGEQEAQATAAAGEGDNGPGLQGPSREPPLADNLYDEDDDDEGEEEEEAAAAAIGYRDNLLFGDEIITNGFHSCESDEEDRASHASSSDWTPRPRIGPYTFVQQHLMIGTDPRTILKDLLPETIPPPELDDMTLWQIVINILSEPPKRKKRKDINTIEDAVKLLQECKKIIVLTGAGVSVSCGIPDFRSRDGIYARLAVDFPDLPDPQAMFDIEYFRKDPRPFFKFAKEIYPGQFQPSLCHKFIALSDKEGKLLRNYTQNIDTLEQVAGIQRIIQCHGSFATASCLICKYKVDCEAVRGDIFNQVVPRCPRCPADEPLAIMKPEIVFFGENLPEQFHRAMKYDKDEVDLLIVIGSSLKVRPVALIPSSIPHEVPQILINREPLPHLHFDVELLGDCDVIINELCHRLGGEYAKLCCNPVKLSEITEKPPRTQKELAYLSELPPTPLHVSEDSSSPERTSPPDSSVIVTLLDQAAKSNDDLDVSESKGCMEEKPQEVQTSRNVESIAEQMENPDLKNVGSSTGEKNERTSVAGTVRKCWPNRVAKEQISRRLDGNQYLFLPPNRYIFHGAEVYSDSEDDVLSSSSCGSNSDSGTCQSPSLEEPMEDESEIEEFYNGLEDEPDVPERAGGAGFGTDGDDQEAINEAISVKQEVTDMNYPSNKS
In words: Secondary SIRT1 inhibitory assay. In kind it is biochemical. The following applies: read-out: SIRT1 IC50 ± SE; second assay system.

The target in data set [2] is T2, SIRT2 (Homo sapiens, UniProt Q8IXJ6).
T2 sequence (Q8IXJ6 1-389): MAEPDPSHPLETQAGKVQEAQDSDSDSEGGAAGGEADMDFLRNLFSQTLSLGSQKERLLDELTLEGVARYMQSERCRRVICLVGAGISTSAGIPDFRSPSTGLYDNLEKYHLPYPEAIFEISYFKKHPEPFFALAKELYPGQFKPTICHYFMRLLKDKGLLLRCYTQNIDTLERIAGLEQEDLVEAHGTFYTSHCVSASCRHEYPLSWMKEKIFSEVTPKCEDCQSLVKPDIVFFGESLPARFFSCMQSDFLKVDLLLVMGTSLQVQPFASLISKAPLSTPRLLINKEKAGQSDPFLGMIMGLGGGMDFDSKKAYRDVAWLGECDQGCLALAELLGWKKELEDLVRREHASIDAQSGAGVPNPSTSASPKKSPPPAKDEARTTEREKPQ
Briefly: Secondary SIRT2 inhibitory assay. Conditions: second assay system; for IC50: read-out: SIRT2 IC50 ± SE. In kind it is biochemical.

The subject of data set [3] is sodium channels. In words: Sodium channel blocking assay in neuro-2a cells. In kind it is cell-based, mouse.
In data set [4] the target is T2, SIRT2. Briefly: Initial SIRT2 inhibitory assay. In kind it is biochemical. In a few lines:
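Reactions contained 50 µM fluor de Lys substrate, 270 nM SIRT2 and 1 mM NAD, with or without test compound, in Buffer A (25 mM Tris-HCl pH 8.0, 137 mM NaCl, 2.7 mM KCl, 1 mM MgCl2). Blanks lacked NAD. After 2 h at 37°, reactions were stopped with 2.7 mg/mL trypsin in Buffer A and developed for 20 min. Fluorescence was read at ex 360/em 460 nm.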

The subject of data set [5] is NCI-H460 lung tumor cells. Briefly: Cytotoxicity assay. The format is cell-based. Conditions: human lung H-460. In short, it runs like this: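 NCI-H460 cells were seeded at 6000 cells/well in 96-well plates and dosed 24 h later. The test compound was dissolved in DMSO and diluted into medium without fetal bovine serum, with DMSO below 0.5% final. Viability was read by MTT reduction.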

In data set [6] the target is T2, SIRT2. Conditions: read-out: IC50 (SIRT2), reported; cited from earlier work.
The subject of data set [7] is Artemia salina. The following applies: cited from earlier work.
The subject of data set [8] is Biomphalaria glabrata. Conditions: cited from earlier work.
The subject of data set [9] is Candida albicans. Conditions: 100 µg/disk; cited from earlier work.

Converted amounts (≈) assume the structure as drawn. “Also recorded” adds a separate entry of the source. Where two headings read alike, the source gives them in different places.

Usually IC50 stands for the concentration at which inhibition is half-maximal. (5S, 5’S)-tanikolide dimer [ent-5]: in [1], the IC50 stood at 34.5 ± 3.5 µM. In [2], the IC50 worked out at 3.1 ± 0.3 µM and the “fold more potent to the SIRT2 isoform than to SIRT1” value (“fold more potent” below) is given as “approximately 10 fold”.
In the case of `CCCCCCCCCCCC(O)(CO)CCCC(=O)O` (stereo not shown) [Compound 2, Tanikolide seco acid], the “sodium channel blocking activity” value in [3] (highest concentration tested 10 µM) is “inactive”. In addition, the SIRT2 inhibitory activity result in data set [4] (highest concentration tested 50 µM) was “inactive”. Also, the “cytotoxicity to H-460 cell line” value in [5] (at 9.9 µM) is reported as “moderately toxic; also recorded: moderate cytotoxicity”.
`O=c1oc2ccccc2c2oc3cc(O)c(O)cc3c12` [8,9-dihydroxybenzo-[4,5]furo[3,2-c]chromen-6-one]: the half-maximal inhibitory concentration (IC50) in data set [6] was 45 µM.
(5R, 5’R)-tanikolide dimer [Compound 3]: the IC50 in data set [1] came out at 36.4 ± 8.1 µM; in data set [2] (listed as 5), 3.3 ± 0.2 µM; in data set [4] (read-out: IC50 against SIRT2, initial assay format) it was 0.176 µM. Besides, the “inhibition in sodium channel blocking assay” value in [3] (at 5.2 µM) is 54%. For the same compound, the “fold more potent” value in data set [2] is on record as “approximately 10 fold”. Further, the “cytotoxicity to H-460 cell line” value in data set [5] (at 10 µM) is recorded as “did not have any activity”.
In the case of `CCCCCCCCCCC[C@]1(CO)CCCC(=O)O1` [Compound 1, Tanikolide], the LC50 brine shrimp in data set [7] was 3.6 µg/mL (≈ 12.7 µM). For the same compound, in [8], the LC50 snail is 9.0 µg/mL (≈ 31.6 µM). Also, in data set [9], the diameter zone inhibition is given as 13 mm.
As to (5R, 5’S)-tanikolide dimer [Compound 4], in [1], the IC50 came to 28.8 ± 4.3 µM. In data set [2], the IC50 was 2.4 ± 0.2 µM and the “fold more potent” value is reported as “approximately 10 fold”.
